Source: PubChem BioAssay
These entries were drawn from the full list.
Apaf-1 act = activators of human Apaf-1 apoptosome, primary screen, biochemical, DEVD-Rh110 fluorescence, uHTS. Apoptotic protease-activating factor 1 (Homo sapiens), O14727. Apaf-1 apoptosome caspase-3 activation; active compounds read low. activity change, negative = activation, % at 20 µM. 330,000 tested, 0.31% active;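 active means activity change at or below -40% at 20 µM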
Target sequence (O14727 whole entry, looked up): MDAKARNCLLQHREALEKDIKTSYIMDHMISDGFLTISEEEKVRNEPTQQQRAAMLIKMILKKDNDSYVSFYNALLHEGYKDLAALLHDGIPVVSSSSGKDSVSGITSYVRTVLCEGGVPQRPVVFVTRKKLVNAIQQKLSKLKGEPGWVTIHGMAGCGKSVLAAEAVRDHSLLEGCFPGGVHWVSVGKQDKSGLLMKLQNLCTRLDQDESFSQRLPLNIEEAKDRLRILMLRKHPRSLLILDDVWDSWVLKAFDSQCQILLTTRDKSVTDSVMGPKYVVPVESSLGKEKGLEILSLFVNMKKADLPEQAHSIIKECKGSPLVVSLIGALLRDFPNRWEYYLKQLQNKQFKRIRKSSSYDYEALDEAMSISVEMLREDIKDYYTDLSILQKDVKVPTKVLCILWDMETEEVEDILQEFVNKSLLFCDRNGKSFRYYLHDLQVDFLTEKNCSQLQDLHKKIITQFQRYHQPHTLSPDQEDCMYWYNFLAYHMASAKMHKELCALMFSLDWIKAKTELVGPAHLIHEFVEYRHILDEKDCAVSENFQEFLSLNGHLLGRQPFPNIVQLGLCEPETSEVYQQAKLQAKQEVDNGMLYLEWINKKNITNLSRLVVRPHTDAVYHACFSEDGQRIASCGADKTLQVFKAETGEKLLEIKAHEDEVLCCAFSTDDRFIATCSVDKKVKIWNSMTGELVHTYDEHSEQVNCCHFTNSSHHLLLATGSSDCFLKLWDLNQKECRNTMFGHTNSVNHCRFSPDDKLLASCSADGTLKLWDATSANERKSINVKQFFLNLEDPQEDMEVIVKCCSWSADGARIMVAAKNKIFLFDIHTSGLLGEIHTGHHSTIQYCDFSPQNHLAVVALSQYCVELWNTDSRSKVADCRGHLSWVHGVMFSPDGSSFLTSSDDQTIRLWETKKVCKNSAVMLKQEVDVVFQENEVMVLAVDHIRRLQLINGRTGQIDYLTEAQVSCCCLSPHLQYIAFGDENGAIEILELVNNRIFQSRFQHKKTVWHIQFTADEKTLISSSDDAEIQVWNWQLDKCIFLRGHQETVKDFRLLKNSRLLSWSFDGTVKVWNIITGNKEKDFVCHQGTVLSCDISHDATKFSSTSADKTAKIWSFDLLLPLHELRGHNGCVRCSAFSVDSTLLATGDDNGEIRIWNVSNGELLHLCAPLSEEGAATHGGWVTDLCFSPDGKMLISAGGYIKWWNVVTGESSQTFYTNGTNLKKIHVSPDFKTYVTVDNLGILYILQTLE
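Material: reconstituted apoptosome of Apaf-1, cytochrome c, caspase-9, procaspase-3; times: 30 min preincubation, 50 min reaction, room temperature; measured by: fluorescence, 540 nm emission, 480 nm excitation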
Rh110 act interf = Rh110 fluorescence interference by putative Apaf-1 activators, confirmation, artefact control for Apaf-1 activator project, biochemical, 20 µM; shares compounds with Apaf-1 act; AID 504616, 2011; 980 tested, under 10 active; fluorescence interference (activity change), % at 20 µM, hits read low; quenched caspase reaction, Ex480/Em540;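 active means mean activity change at or below -40% when tested at 20 µM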
Apaf-1 act conf2 = Apaf-1 activators, single-dose retest, confirmation, biochemical, fluorescence, DEVD-Rh110, 20 µM | shares compounds with Apaf-1 act | reconstituted apoptosome caspase-3 activity; active compounds read low | activity change, negative = activation, % at 20 µM | 980 tested, 5% active;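 active means mean activity change at or below -40%, meaning activation of 40% or more, at 20 µM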
Active calls of the source: *.

SMILES	Apaf-1 act	others
CC(C)CCn1c(N)c(C(=O)OCC2CCCO2)c2nc3ccccc3nc21 (centres undefined)	41
Cn1c(=O)[nH]c2nncnc2c1=O	68
CC(=O)OCC[N+](C)(C)C	-3
Nc1c(C(=O)NCc2ccco2)c2nc3ccccc3nc2n1Cc1ccc(F)cc1	89
c1cncc(C2Nc3cccc4cccc(c34)N2)c1	42
O=c1[nH]c2ccccc2n1CCCN1CCC(n2c(=O)[nH]c3cc(Cl)ccc32)CC1	-41*	Rh110 act interf=4;Apaf-1 act conf2=4
COc1ccc(Cn2c(N)c(C(=O)NCc3ccco3)c3nc4ccccc4nc32)cc1	67
CCCN1CCc2cccc3c2[C@H]1Cc1ccc(O)c(O)c1-3	53
COc1cc2c(cc1OC)-c1c3c(cc4c1[C@@H](C2)N(C)CC4)OCO3	98
CCCNC1=C(C)C(=O)C2=C(C1=O)C(COC(N)=O)[C@]1(OC)C3NC3CN21 (some centres undefined)	57
Clc1ccc(C[n+]2c(-c3ccccc3)cc(-c3ccccc3)cc2-c2ccccc2)cc1	52
COCC(C)OC(=O)c1c(N)n(Cc2ccco2)c2nc3ccccc3nc12 (centres undefined)	61
O=C(c1ccc2nc(-c3ccco3)c(-c3ccco3)nc2c1)N1CCC2(CC1)OCCO2	56
COC(=O)C1=C(c2ccc(OCc3ccccc3)cc2)C[C@@H]2CC[C@H]1N2C(=O)NC1CCN(Cc2ccccc2)CC1	58
Cc1ccc(-n2c(C)nc3ccccc3c2=O)c(C)c1	-76*	Rh110 act interf=8;Apaf-1 act conf2=9
CC(C)[C@H]1C(=O)N2CCC[C@H]2[C@]2(O)O[C@](NC(=O)[C@@H]3C=C4c5cccc6[nH]cc(c56)C[C@H]4N(C)C3)(C(C)C)C(=O)N12	95
COc1ccccc1CCNCc1cc2c(cc1[N+](=O)[O-])OCO2	-192*	Rh110 act interf=5;Apaf-1 act conf2=13
Nc1cncc(C(=O)O)c1	41
CCCNC(=O)c1c(N)n(CC2CCCO2)c2nc3ccccc3nc12 (centres undefined)	93
Cc1ccc(C[n+]2c(-c3ccc(C)cc3)cc(-c3ccc(C)cc3)cc2-c2ccc(C)cc2)cc1	79
NC(N)=N/N=C/c1ccc(N(c2ccccc2)c2ccccc2)cc1	61
CCCCn1c(NC(=O)c2ccco2)c(C(=O)OCC)c2nc3ccccc3nc21	83
CCOC(=O)c1cc(CC)sc1/N=C/c1c(O)[nH]c(=S)[nH]c1=O	-200*	Rh110 act interf=-133*;Apaf-1 act conf2=5
CCCCCCCSc1cc(OC)c(CCN(C)C)cc1OC	56
O=C1C=Cc2ccccc2C1=O	62
SMILES	Apaf-1 act	others
CCCCNC(=O)c1c(N)n(Cc2ccc3c(c2)OCO3)c2nc3ccccc3nc12	95
CCn1nc(/C=C/c2ccccc2)nc2c(=O)n(C)c(=O)nc1-2	99
O=C1NC(=O)C(=Cc2ccc(Oc3ccc([N+](=O)[O-])cc3)cc2)C(=O)N1	43
Clc1ccc(C(c2ccc(Cl)cc2)n2cc[n+](CC(OCc3ccc(Cl)cc3Cl)c3ccc(Cl)cc3Cl)c2)cc1 (centres undefined)	89
Cc1c(C(=O)Nc2ccccc2)cc(-c2ccccc2)n1CCCN1CCOCC1	-201*	Rh110 act interf=-2;Apaf-1 act conf2=10
CC(C)OCCCNC(=O)c1c(N)n(CC2CCCO2)c2nc3ccccc3nc12 (centres undefined)	94
CCCCn1c(N)c(C(=O)NCc2cccs2)c2nc3ccccc3nc21	85
Brc1ccc(Oc2ccc(Br)cc2Br)c(Br)c1	-139*	Rh110 act interf=12;Apaf-1 act conf2=7
CNc1ccc2nc3ccccc3[n+](C)c2c1	89
c1ccc2c(c1)CSc1ccccc1C2C1=NCCN1 (centres undefined)	-228*	Rh110 act interf=12;Apaf-1 act conf2=12
COC(=O)C(Cc1ccc(N(CCCl)CCCl)cc1)N=Cc1ccccc1O (centres undefined)	-63*
O=c1[nH]c2ccccc2n1C1CCN(CCCC(c2ccc(F)cc2)c2ccc(F)cc2)CC1	56
NC(N)=N/N=C/c1cn(-c2ccccc2)nc1-c1cccs1	41
O=[N+]([O-])c1ccccc1-c1cc(-c2ccccc2)cc(-c2ccccc2)[n+]1Cc1ccccc1Cl	53
CCC(C)N1C(=O)NC(=O)C2(Cc3c(ccc4ccccc34)N(C)C2)C1=O (centres undefined)	65
CC[C@@H]1C(=O)OC[C@@H]1Cc1cncn1C	0
c1ccc(-c2[nH]c[n+](CC3CO3)c2-c2ccccc2)cc1 (centres undefined)	51
CCCCCCn1c(N)c(C(=O)NCCN2CCOCC2)c2nc3ccccc3nc21	52
O=[N+]([O-])c1ccc(NC2CCCC2)c2ccncc12	42
CCCCCn1c(N)c(C(=O)NCc2cccs2)c2nc3ccccc3nc21	70
CCCCN1C(=N)C(CC)(CC)C(=O)NC1=O	-42*	Rh110 act interf=4;Apaf-1 act conf2=8
CCCOC(=O)c1ccc(-[n+]2c(-c3ccccc3)cc(-c3ccccc3)cc2-c2ccccc2)cc1	47
Cc1cc(/C=C2/C(=O)NC(=O)N(Cc3ccco3)C2=O)c(C)n1-c1ccccc1	-53*	Rh110 act interf=-4;Apaf-1 act conf2=14
COC(=O)c1nc(-c2ccc3c(n2)C(=O)C(N)=C(OC)C3=O)c(N)c(-c2ccc(OC)c(OC)c2O)c1C	89
COCCOC(=O)c1c(N)n(Cc2ccccc2)c2nc3ccccc3nc12	83
COC(=O)C(O)(c1c(C)[nH]n(-c2ccccc2)c1=O)C(F)(F)F (centres undefined)	79
COc1ccc(C(=O)Cn2c(NCCCl)nc3ccccc32)cc1	-331*	Rh110 act interf=2;Apaf-1 act conf2=12
Nc1c(C(=O)NC2CCCC2)c2nc3ccccc3nc2n1CC1CCCO1 (centres undefined)	94
CCOC(=O)c1c(NS(=O)(=O)c2ccccc2)n(CCCOC)c2nc3ccccc3nc12	96
COc1cc2c(cc1OC)-c1c(OC)c(OC)cc3c1C(C2)N(C)CC3 (centres undefined)	95
